Source: PubChem BioAssay (Sanford-Burnham Center for Chemical Genomics)
In the library only some 0.64% were active in any assay of this set; here they are far more common.
TNAP inh noacc: TNAP (human) inhibition, acceptor-free conditions | purified TNAP, CDP-star luminescence, 30 min | inhibition, % at 20 µM | actives 0.26% (n = 200,000) | AID 1012;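 active = tissue-nonspecific alkaline phosphatase inhibition above about 50% at 20 µM in the single-dose screen, limit read from the data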;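 note: 0% = DMSO negative control and 100% = EDTA positive control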
Target sequence (P05186 whole entry, looked up): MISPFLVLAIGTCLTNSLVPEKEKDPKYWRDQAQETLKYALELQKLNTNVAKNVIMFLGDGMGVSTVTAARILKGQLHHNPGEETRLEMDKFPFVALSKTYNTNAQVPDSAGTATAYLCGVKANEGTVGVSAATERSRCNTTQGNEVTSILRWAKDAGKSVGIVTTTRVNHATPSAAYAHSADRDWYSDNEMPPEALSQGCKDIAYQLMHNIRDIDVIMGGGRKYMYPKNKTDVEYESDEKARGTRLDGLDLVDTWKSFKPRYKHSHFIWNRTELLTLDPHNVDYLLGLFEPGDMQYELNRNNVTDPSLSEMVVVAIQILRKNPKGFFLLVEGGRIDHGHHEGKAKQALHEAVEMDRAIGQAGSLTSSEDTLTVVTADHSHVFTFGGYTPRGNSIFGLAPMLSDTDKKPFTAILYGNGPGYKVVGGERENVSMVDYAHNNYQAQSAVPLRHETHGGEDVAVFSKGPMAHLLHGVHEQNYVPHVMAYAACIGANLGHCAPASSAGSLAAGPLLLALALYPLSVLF
TNAP act hi DEA: TNAP (human) activation, high acceptor; P05186; purified TNAP, CDP-star luminescence, 1 M DEA, 30 min; hits give high values; 0 = EDTA background, 1 = DMSO-only activity; activation factor at 20 µM; 200,000 tested, under 10 active;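 active = activation factor at least 2 at 20 µM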
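Dosing: 20 µM single point. System: human TNAP. Amount: TNAP 1/800 final. Incubation: 30 min, room temperature. Read-out: TNAP activation factor scaled between EDTA and DMSO control wells. Signal: luminescence from CDP-star hydrolysis. Medium: 1 M DEA, pH 9.8, Mg2+, Zn2+. Control set: EDTA negative control, DMSO positive control.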
PMI act satM6P: activators of human phosphomannose isomerase at near-saturating mannose 6-phosphate | P34949 | coupled PMI enzyme assay, resazurin fluorescence, 20 min; hits give high values; 1 = untreated enzyme, 0 = substrate-free blank | activation factor at 20 µM | actives 0.34% (n = 190,000) | AID 1216;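 active = activation factor of 2 or more at 20 µM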
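Material: human phosphomannose isomerase with PGI, G6PDH, diaphorase coupling enzymes / Reagent: Man-6-P substrate 1.0 mM / Dosing: single compound dose of 20 µM, 1% DMSO final / Incubation: enzyme reaction with compound 20 min at room temperature / Signal: resorufin fluorescence (Ex 544/Em 590 nm) from resazurin via diaphorase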
PMI act: increases human mannose-6-phosphate isomerase activity; purified human PMI, coupled resazurin fluorescence, 20 min; hits give high values; 1 = vehicle control, 0 substrate-free wells; activation factor at 20 µM; actives 0.005% (n = 190,000);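 active = activation factor of 2 or more at 20 µM, relative to plate controls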
TNAP inh hi DEA: inhibitors of human TNAP at high phosphate acceptor concentration | P05186 | inhibition, % at 20 µM | AID 1135 | actives 0.03% (n = 200,000) | purified TNAP, CDP-star luminescence, 1 M DEA;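 active = over 50% inhibition of tissue-nonspecific alkaline phosphatase at 20 µM in the single-dose screen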;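 note: plate controls were DMSO wells for no effect and EDTA-quenched wells as full inhibition for full effect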
* = called active by the depositor.

For O=C(O)CC(c1ccccc1)n1cccc1 (configuration not stated) the results were TNAP inh noacc -8, TNAP act hi DEA 1, PMI act satM6P 2*, PMI act 1.3 and TNAP inh hi DEA -3.
O=C1NC2(CCC3(CC2)OCCO3)NN1c1ccccc1 was read as TNAP inh noacc -9, TNAP act hi DEA 1, PMI act satM6P 2.3*, PMI act 1.6 and TNAP inh hi DEA -3.
Screening CCOc1cc(C(c2c(C)[nH][nH]c2=O)c2c(C)[nH][nH]c2=O)ccc1OCc1ccc([N+](=O)[O-])cc1 returned TNAP inh noacc -53, TNAP act hi DEA 0.9, PMI act satM6P 0.8, PMI act 0.8 and TNAP inh hi DEA 13.
For COc1ccc(CNc2nc3ccccc3n2C)c(OC)c1 the results were TNAP inh noacc -8, TNAP act hi DEA 1.1, PMI act satM6P 1, PMI act 1 and TNAP inh hi DEA -7.
Screening COc1ccccc1CNCc1cc(OC)c(OC)c(OC)c1 returned TNAP inh noacc -5, TNAP act hi DEA 1, PMI act satM6P 1.1, PMI act 1.1 and TNAP inh hi DEA 1.
For Cc1[nH]nc2c1C(=O)CC(C)(C)C2 the results were TNAP inh noacc 55*, TNAP act hi DEA 1, PMI act satM6P 0.9, PMI act 0.9 and TNAP inh hi DEA -1.
Screening O=C(COC(=O)c1ccc2ccccc2n1)Nc1cccc(S(=O)(=O)NC2=NCCCCC2)c1 returned TNAP inh noacc -51, TNAP act hi DEA 2*, PMI act satM6P 0.9, PMI act 1 and TNAP inh hi DEA -97.
`COCc1c(CCl)cnc(C)c1O` gave TNAP inh noacc -2, TNAP act hi DEA 1 and TNAP inh hi DEA 3.
Screening N#CC(C#N)=Cc1cccn1-c1ccc(S(N)(=O)=O)cc1 returned TNAP inh noacc -10, TNAP act hi DEA 1, PMI act satM6P 1, PMI act 1 and TNAP inh hi DEA -2.
CCN(CC)CCCOC(=O)c1ccc(OC)cc1O was read as TNAP inh noacc -3, TNAP act hi DEA 1.1, PMI act satM6P 0.9, PMI act 1 and TNAP inh hi DEA -5.
`CCN(CC)C(=O)C(=O)N/N=C/c1cccc(Br)c1` gave TNAP inh noacc -7, TNAP act hi DEA 1, PMI act satM6P 1, PMI act 0.9 and TNAP inh hi DEA 0.
For Oc1ccc(/C=N/Nc2cccc3cccnc23)c(O)c1 the results were TNAP inh noacc -14, TNAP act hi DEA 0.9, PMI act satM6P 1.8, PMI act 1.4 and TNAP inh hi DEA 7.
`Cc1ccc(C)c2nc(N3CCCC3)c(C#N)cc12` gave TNAP inh noacc -20, TNAP act hi DEA 1.1, PMI act satM6P 2*, PMI act 1.1 and TNAP inh hi DEA -8.
`Cc1cccc2cc(C#N)c(N3CCN(C)CC3)nc12` gave TNAP inh noacc -2, TNAP act hi DEA 1, PMI act satM6P 0.9, PMI act 0.9 and TNAP inh hi DEA 2.
`Cc1ccc(N=C/C(C(=O)C(F)(F)F)=C(\O)c2ccco2)cc1Cl` gave TNAP inh noacc -1, TNAP act hi DEA 1, PMI act satM6P 1.1, PMI act 1.1 and TNAP inh hi DEA 0.
Screening Cc1cc(SCC(=O)N/N=C/c2ccc(O)c(O)c2)c(C)cc1Br returned TNAP inh noacc 50*, TNAP act hi DEA 0.9, PMI act satM6P 0.8, PMI act 0.8 and TNAP inh hi DEA 12.
`CNC(=O)c1cc2cc(OC)ccc2oc1=O` gave TNAP inh noacc -14, TNAP act hi DEA 1, PMI act satM6P 1.1, PMI act 1.1 and TNAP inh hi DEA -2.
Screening O=C1c2c(O)cc(O)cc2O[C@H](c2ccc(O)c(O)c2)[C@@H]1O returned TNAP inh noacc 70*, TNAP act hi DEA 0.9, PMI act satM6P 0.9, PMI act 0.5 and TNAP inh hi DEA 8.
Cc1ccc(C)c(S(=O)(=O)N=Nc2c(O)[nH]c3ccccc23)c1 was read as TNAP inh noacc -3, TNAP act hi DEA 1, PMI act satM6P 2.1*, PMI act 1.8 and TNAP inh hi DEA 2.
Screening CC(C)c1ccc2nc3sc(C(=O)N4CCc5ccccc5C4)c(N)c3cc2c1 returned TNAP inh noacc -7, TNAP act hi DEA 1, PMI act satM6P 1, PMI act 1 and TNAP inh hi DEA 0.
O=C(CN1CCCc2ccccc21)NC(=O)NC1CCCCC1 was read as TNAP inh noacc 3, TNAP act hi DEA 1, PMI act satM6P 1, PMI act 1.1 and TNAP inh hi DEA -4.
For Cc1cc(NC(=O)CSc2n[nH]c(-c3cccs3)n2)no1 the results were TNAP inh noacc 9, TNAP act hi DEA 1, PMI act satM6P 0.9, PMI act 0.8 and TNAP inh hi DEA -3.
`Nc1ncnc2nc(SCC(=O)N3CCN(c4ccccc4)CC3)[nH]c12` gave TNAP inh noacc 62*, TNAP act hi DEA 1, PMI act satM6P 1.1, PMI act 1 and TNAP inh hi DEA 1.
CCOc1ccc2ccccc2c1/C=N/NC(=O)CC1(C)OCCCO1 was read as TNAP inh noacc -8, TNAP act hi DEA 1, PMI act satM6P 1, PMI act 1 and TNAP inh hi DEA -3.
`Cc1nc(-c2ccccc2)cc(=O)[nH]1` gave TNAP inh noacc -13, TNAP act hi DEA 1.1, PMI act satM6P 1.1, PMI act 1.1 and TNAP inh hi DEA -6.
Screening c1ccc(N/N=C(\Cc2nc3ccccc3[nH]2)c2ccccc2)cc1 returned TNAP inh noacc -12, TNAP act hi DEA 1, PMI act satM6P 2.9*, PMI act 1.8 and TNAP inh hi DEA -1.
Screening CCCCOc1ccc(/C=C/C2=CC(C)(C)NC(=S)N2)cc1OCC returned TNAP inh noacc -4, TNAP act hi DEA 0.9, PMI act satM6P 2*, PMI act 1.6 and TNAP inh hi DEA 9.
Nc1nc(SCC(=O)N2CCc3ccccc32)[nH]c(=O)c1-c1ccccc1 was read as TNAP inh noacc 66*, TNAP act hi DEA 1.1, PMI act satM6P 1.1, PMI act 1 and TNAP inh hi DEA -9.
`Cc1ccc(-c2c(C(=O)NNC(=S)NCC3CCCO3)csc2C)cc1` (configuration not stated) gave TNAP inh noacc -149, TNAP act hi DEA 1.1, PMI act satM6P 1.1, PMI act 1.1 and TNAP inh hi DEA -6.
CSCSC1=C(C#N)C(c2ccc(Cl)cc2)C(C(C)=O)=C(C)N1 (configuration not stated) was read as TNAP inh noacc -8, TNAP act hi DEA 1.1, PMI act satM6P 2.1*, PMI act 1.5 and TNAP inh hi DEA -5.
`COc1ccc(C2=Nn3c(nnc3-c3ccco3)SC2)cc1` gave TNAP inh noacc 16, TNAP act hi DEA 1.1, PMI act satM6P 1.2, PMI act 1.2 and TNAP inh hi DEA -9.
